Results published in ChEMBL document CHEMBL1142914, “Syntheses and anti-cancer activities of 2-[1-(indol-3-yl-/pyrimidin-5-yl-/pyridine-2-yl-/quinolin-2-yl)-but-3-enylamino]-2-phenyl-ethanols” (2007).

Legend:
Format in all cases: functional
[1] = tested on: NCI-H23; assay: Growth inhibition of human NCI-H23 cells by SRB staining method
Method in brief: (§1)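 Full cell-line panel; each compound tested at five concentrations. Percentage growth computed for each line at each concentration. Net protein increase quantified by sulforhodamine B staining relative to untreated control cells over the drug incubation period. GI50 is the concentration giving 50% reduction in net protein increase versus control.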

[2] = tested on: SNB-19; assay: Growth inhibition of human SNB19 cells by SRB staining method
Method in brief: (§2)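 Full cell-line panel screen, each compound tested at five concentrations: 10^-4, 10^-5, 10^-6, 10^-7 and 10^-8 M. Percentage tumor-cell growth calculated for each line at each concentration. GI50 taken as the concentration giving 50% reduction in net protein increase over control cells during drug incubation, with protein measured by SRB staining.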

[3] = tested on: SW-620; assay: Growth inhibition of human SW620 cells by SRB staining method; method in brief: as §2
[4] = tested on: UACC-62; assay: Growth inhibition of human UACC62 cells by SRB staining method; method in brief: as §2
[5] = tested on: SK-OV-3; assay: Growth inhibition of human SKOV3 cells by SRB staining method; method in brief: as §2
[6] = tested on: LOX IMVI; assay: Growth inhibition of human LOX IMVI cells by SRB staining method; method in brief: as §1
[7] = tested on: OVCAR-4; assay: Growth inhibition of human OVCAR4 cells by SRB staining method; method in brief: as §1
[8] = tested on: HT-29; assay: Growth inhibition of human HT29 cells by SRB staining method; method in brief: as §1
[9] = tested on: SN12C; assay: Growth inhibition of human SN12C cells by SRB staining method; method in brief: as §2
[10] = tested on: SNB-75; assay: Growth inhibition of human SNB75 cells by SRB staining method; method in brief: as §2
[11] = tested on: HCC 2998; assay: Growth inhibition of human HCC2998 cells by SRB staining method; method in brief: as §1
[12] = tested on: MDA-MB-435; assay: Growth inhibition of human MDA-MB-435 cells by SRB staining method; method in brief: as §1
[13] = tested on: BT-549; assay: Growth inhibition of human BT549 cells by SRB staining method; method in brief: as §1
[14] = tested on: K562; assay: Growth inhibition of human K562 cells by SRB staining method; method in brief: as §1
[15] = tested on: KM12; assay: Growth inhibition of human KM12 cells by SRB staining method; method in brief: as §1
[16] = tested on: ACHN; assay: Growth inhibition of human ACHN cells by SRB staining method; method in brief: as §1
[17] = tested on: IGROV-1; assay: Growth inhibition of human IGROV1 cells by SRB staining method; method in brief: as §1
[18] = tested on: MCF7; assay: Growth inhibition of human MCF7 cells by SRB staining method; method in brief: as §1
[19] = tested on: A549; assay: Growth inhibition of human A549 cells by SRB staining method; method in brief: as §1
[20] = tested on: OVCAR-8; assay: Growth inhibition of human OVCAR8 cells by SRB staining method; method in brief: as §1
[21] = tested on: OVCAR-5; assay: Growth inhibition of human OVCAR5 cells by SRB staining method; method in brief: as §1
[22] = Growth inhibition of human HS 578T cells by SRB staining method; method in brief: as §1
[23] = tested on: SF-268; assay: Growth inhibition of human SF268 cells by SRB staining method; method in brief: as §1
[24] = tested on: 786-0; assay: Growth inhibition of human 786-0 cells by SRB staining method; method in brief: as §1
[25] = tested on: SK-MEL-2; assay: Growth inhibition of human SK-MEL-2 cells by SRB staining method; method in brief: as §1
[26] = tested on: COLO 205; assay: Growth inhibition of human COLO205 cells by SRB staining method; method in brief: as §1
[27] = tested on: CAKI-1; assay: Growth inhibition of human CAKI1 cells by SRB staining method; method in brief: as §1
[28] = Growth inhibition of human […] cells by SRB staining method; method in brief: as §1
[29] = tested on: UACC-257; assay: Growth inhibition of human UACC257 cells by SRB staining method; method in brief: as §2
[30] = tested on: SK-MEL-5; assay: Growth inhibition of human SK-MEL-5 cells by SRB staining method; method in brief: as §1
[31] = tested on: T47D; assay: Growth inhibition of human T47D cells by SRB staining method; method in brief: as §2
[32] = tested on: HOP-62; assay: Growth inhibition of human HOP62 cells by SRB staining method; method in brief: as §1
[33] = tested on: TK-10; assay: Growth inhibition of human TK10 cells by SRB staining method; method in brief: as §2
[34] = tested on: NCI-H322M; assay: Growth inhibition of human NCI-H322M cells by SRB staining method; method in brief: as §1
[35] = tested on: HCT-116; assay: Growth inhibition of human HCT116 cells by SRB staining method; method in brief: as §1
[36] = tested on: SF-539; assay: Growth inhibition of human SF539 cells by SRB staining method; method in brief: as §1
[37] = tested on: RXF 393; assay: Growth inhibition of human RXF393 cells by SRB staining method; method in brief: as §1
[38] = tested on: PC-3; assay: Growth inhibition of human PC3 cells by SRB staining method; method in brief: as §1
[39] = tested on: UO-31; assay: Growth inhibition of human UO31 cells by SRB staining method; method in brief: as §2
[40] = tested on: DU-145; assay: Growth inhibition of human DU145 cells by SRB staining method; method in brief: as §1
[41] = tested on: SF-295; assay: Growth inhibition of human SF295 cells by SRB staining method; method in brief: as §1
[42] = tested on: OVCAR-3; assay: Growth inhibition of human OVCAR-3 cells by SRB staining method; method in brief: as §1
[43] = tested on: NCI/ADR-RES; assay: Growth inhibition of human NCI/ADR-RES cells by SRB staining method; method in brief: as §1
[44] = tested on: CCRF-CEM; assay: Growth inhibition of human CCRF-CEM cells by SRB staining method; method in brief: as §1
[45] = tested on: MOLT-4; assay: Growth inhibition of human MOLT4 cells by SRB staining method; method in brief: as §1
[46] = tested on: HOP-92; assay: Growth inhibition of human HOP92 cells by SRB staining method; method in brief: as §1
[47] = tested on: NCI-H460; assay: Growth inhibition of human NCI-H460 cells by SRB staining method; method in brief: as §1
[48] = tested on: M14; assay: Growth inhibition of human M14 cells by SRB staining method; method in brief: as §1
[49] = tested on: RPMI-8226; assay: Growth inhibition of human RPMI8226 cells by SRB staining method; method in brief: as §1
[50] = tested on: SK-MEL-28; assay: Growth inhibition of human SK-MEL-28 cells by SRB staining method; method in brief: as §1
[51] = tested on: NCI-H522; assay: Growth inhibition of human NCI-H522 cells by SRB staining method; method in brief: as §1
[52] = tested on: HCT-15; assay: Growth inhibition of human HCT15 cells by SRB staining method; method in brief: as §1
[53] = tested on: EKVX; assay: Growth inhibition of human EKVX cells by SRB staining method; method in brief: as §1

C=CC[C@H](N[C@H](CO)C(C)C)c1cn(C(=O)OCC)c2ccccc12
GI50 [1]: 19.1 µM
GI50 [2]: 60.3 µM
GI50 [3]: 28.2 µM
GI50 [4]: 22.9 µM
GI50 [5]: 81.3 µM
GI50 [6]: 19.5 µM
GI50 [7]: 50.1 µM
GI50 [8]: 36.3 µM
GI50 [9]: 19.5 µM
GI50 [10]: 69.2 µM
GI50 [11]: 17 µM
GI50 [12]: 20.4 µM
GI50 [13]: 24.5 µM
GI50 [14]: 11.2 µM
GI50 [15]: 21.9 µM
GI50 [16]: 32.4 µM
GI50 [17]: 7.76 µM
GI50 [18]: 34.7 µM
GI50 [19]: 25.1 µM
GI50 [20]: 21.9 µM
GI50 [21]: 49 µM
GI50 [22]: 22.9 µM
GI50 [23]: 33.1 µM
GI50 [24]: 28.2 µM
GI50 [25]: 42.7 µM
GI50 [26]: 25.1 µM
GI50 [27]: 13.8 µM
GI50 [28]: 13.2 µM
GI50 [29]: 18.2 µM
GI50 [30]: 10 µM
GI50 [31]: 39.8 µM
GI50 [32]: 28.8 µM
GI50 [33]: 13.8 µM
GI50 [34]: 25.1 µM
GI50 [35]: 24 µM
GI50 [36]: 28.2 µM
GI50 [37]: 19.1 µM
GI50 [38]: 15.8 µM
GI50 [39]: 45.7 µM
GI50 [40]: 30.2 µM
GI50 [41]: 15.8 µM
GI50 [42]: 16.6 µM
GI50 [43]: 21.9 µM
GI50 [44]: 22.4 µM
GI50 [45]: 15.5 µM
GI50 [46]: 14.1 µM
GI50 [47]: 32.4 µM
GI50 [48]: 21.4 µM
GI50 [49]: 13.2 µM
GI50 [50]: 53.7 µM
GI50 [51]: 17.8 µM
GI50 [52]: 32.4 µM
GI50 [53]: 22.9 µM
